Active and inactive are the calls of the source. No cut-off for these calls is given here.
What was measured:
[1] = Retention time of the compound by UPLC-IT-TOF-MS analysis; type: physicochemical
Procedure, shortened: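 Retention on C18 column (100 × 2.1 mm, 1.8 µm) at 30 °C; mobile phase A 0.05% formic acid in water, B 0.05% formic acid in acetonitrile, 0.2 mL/min, linear 5–100% B over 0–18.0 min; IT-TOF-MS detection in positive and negative modes.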

[2] = Drug level in Sprague-Dawley rat feces treated with Magnolol-4'-O-beta-D-glucopyranoside at 100 mg/kg, po by UPLC-IT-TOF-MS analysis; type: ADME, organism-based; conditions: in vivo
Procedure, shortened: (§1)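 Rats (n = 6) housed in metabolic cages received 100.0 mg/kg orally; controls received 0.5% CMC-Na. Plasma, urine and faeces were collected and analyzed by LC-IT-TOF-MS on a C18 column at 30 °C. Gradient 5–100% acetonitrile with 0.05% formic acid over 18 min at 0.2 mL/min; positive and negative ion MS/MS.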

[3] = Drug level in Sprague-Dawley rat urine treated with Magnolol-4'-O-beta-D-glucopyranoside at 100 mg/kg, po by UPLC-IT-TOF-MS analysis; type: ADME, organism-based; conditions: in vivo; procedure, shortened: as §1
[4] = target: T1, Melatonin receptor type 1B (Homo sapiens) (UniProt P49286); assay: Agonist activity at human MT2 receptor expressed in HEK293 cells at 1 mM after 24 hrs by Fluo-8 dye-based calcium assay relative to control; type: functional, cell-based
T1 sequence (whole entry): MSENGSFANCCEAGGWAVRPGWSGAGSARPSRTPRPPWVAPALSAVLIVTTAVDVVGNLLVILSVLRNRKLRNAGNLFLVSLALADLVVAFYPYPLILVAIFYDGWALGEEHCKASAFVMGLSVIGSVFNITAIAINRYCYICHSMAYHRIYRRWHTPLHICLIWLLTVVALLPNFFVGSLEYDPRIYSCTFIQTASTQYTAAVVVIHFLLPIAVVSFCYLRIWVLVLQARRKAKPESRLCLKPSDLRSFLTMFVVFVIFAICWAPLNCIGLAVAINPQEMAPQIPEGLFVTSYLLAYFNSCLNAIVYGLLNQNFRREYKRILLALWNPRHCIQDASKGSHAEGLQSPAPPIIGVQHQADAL
Procedure, shortened: (§2)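 Fluo-8 calcium assay in HEK293 cells stably expressing human MT1 or MT2, seeded 4×10^4/well and incubated 24 h. Compounds tested at 1.00 mM, agomelatine positive control at 3.33 µM; fluorescence at ex 485/em 525 nm. Agonism expressed as mean ± SD, n = 3.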

[5] = target: Melatonin receptor type 1A (Homo sapiens, UniProt P48039); assay: Agonist activity at human MT1 receptor expressed in HEK293 cells at 1 mM after 24 hrs by Fluo-8 dye-based calcium assay relative to control; type: functional, cell-based; procedure, shortened: as §2
Sequence of Melatonin receptor type 1A (P48039 whole entry): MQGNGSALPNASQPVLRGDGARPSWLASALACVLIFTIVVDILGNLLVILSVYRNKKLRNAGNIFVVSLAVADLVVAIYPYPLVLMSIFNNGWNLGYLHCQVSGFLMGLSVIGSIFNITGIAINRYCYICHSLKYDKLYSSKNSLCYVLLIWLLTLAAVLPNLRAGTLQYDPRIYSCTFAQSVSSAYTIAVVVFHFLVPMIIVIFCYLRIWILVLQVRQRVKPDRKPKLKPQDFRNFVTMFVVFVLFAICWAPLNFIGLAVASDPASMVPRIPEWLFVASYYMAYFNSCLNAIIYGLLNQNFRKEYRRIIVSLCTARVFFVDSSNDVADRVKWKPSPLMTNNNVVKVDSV

[6] = system: Mus musculus; assay: Antidepressant activity in Kunming mouse assessed as decrease in immobility time at 20 mg/kg, po by tail suspension test; type: functional, organism-based
Procedure, shortened: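 Male Kunming mice (18–20 g), dosed orally and tested acoustically and visually isolated. Each was suspended 50 cm above a wooden box by tape placed about 1 cm from the tail tip for 6 min. Immobility (s) over the last 4 min was recorded automatically by video tracking; n = 10, mean ± SEM vs vehicle.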

[7] = target: T1, Melatonin receptor type 1B (Homo sapiens); assay: Potency index, ratio of compound effect to magnolol effect for human MT2 receptor; type: functional
[8] = Drug level in Sprague-Dawley rat plasma treated with Magnolol-4'-O-beta-D-glucopyranoside at 100 mg/kg, po by UPLC-IT-TOF-MS analysis; type: ADME, organism-based; conditions: in vivo; procedure, shortened: as §1
[9] = system: Mus musculus; assay: Antidepressant activity in Kunming mouse assessed as decrease in immobility duration at 20 mg/kg, po by forced swim test; type: functional, organism-based
Procedure, shortened: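 Male Kunming mice (18–20 g), group-housed at 22 ± 2 °C on a 12 h light/dark cycle, dosed orally. Each mouse was placed in a glass cylinder (25 cm high, 15 cm diameter) holding 10 cm of water at 25 ± 1 °C and made to swim for 6 min. Immobility over the last 4 min was scored automatically by video tracking; n = 10, mean ± SEM vs vehicle.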

SMILES	Retention_time [1] [min]	Drug metabolism [3]	Activity [4] [%]	Activity [5] [%]	further results
C=CC(O)c1ccc(O[C@@H]2O[C@H](CO)[C@@H](O)[C@H](O)[C@H]2O)c(-c2cc(CCC)ccc2OS(=O)(=O)O)c1 (some centres undefined)	6.91				Drug metabolism [2]: Metabolite_Detected
C=CCc1ccc(OC)c(-c2cc(CC=C)ccc2O[C@@H]2O[C@H](C(=O)O)[C@@H](O)[C@H](O)[C@H]2O)c1	12.4	Metabolite_Detected			
C=CCc1ccc(O)c(-c2cc(CC3CO3)ccc2O)c1 (centres undefined)			-3.08	53.8	
C=CC(O)c1ccc(O)c(-c2cc(C(O)C=C)ccc2O)c1 (centres undefined)	11.06	Metabolite_Detected			Drug metabolism [2]: Metabolite_Detected
C=CCc1ccc(O[C@@H]2O[C@H](CO)[C@@H](O)[C@H](O)[C@H]2O)c(-c2cc(CC=C)ccc2OS(=O)(=O)O)c1	8.17				Drug metabolism [2]: Metabolite_Detected
COc1ccc2cccc(CCNC(C)=O)c2c1					Activity [6]: Active
C=CCc1ccc(O)c(-c2cc(C(=O)C=C)ccc2O[C@@H]2O[C@H](CO)[C@@H](O)[C@H](O)[C@H]2O)c1	10.59	Metabolite_Detected			
C=CCc1ccc(OC(=O)C=C)c(-c2cc(CC=C)ccc2OC(=O)C=C)c1			4.57	0.04	
C=CCc1ccc(O)c(-c2cc(CC=C)ccc2OC(=O)CCCCl)c1			69.7	32	Ratio [7]: 3.5 to 4.5
C=CCc1ccc(O[C@@H]2O[C@H](COC(C)=O)[C@@H](OC(C)=O)[C@H](OC(C)=O)[C@H]2OC(C)=O)c(-c2cc(CC=C)ccc2O[C@@H]2O[C@H](COC(C)=O)[C@@H](OC(C)=O)[C@H](OC(C)=O)[C@H]2OC(C)=O)c1			0.04	7.09	
C=CC(=O)c1ccc(O[C@@H]2O[C@H](CO)[C@@H](O)[C@H](O)[C@H]2O)c(-c2cc(C(O)C=C)ccc2O)c1 (some centres undefined)	10.88	Metabolite_Detected			
C=CCc1ccc(O)c(-c2cc(CC=C)ccc2OC(=O)c2ccc(N)cc2)c1			5.17	-1.55	
C=CCc1ccc(O)c(-c2cc(CC=C)ccc2OC(C)=O)c1			77.6	91.4	
C=CCc1ccc(OC(=O)CCCCl)c(-c2cc(CC=C)ccc2OC(=O)CCCCl)c1			2.11	8.14	
C=CCc1ccc(OC(C)=O)c(-c2cc(CC=C)ccc2OC(C)=O)c1			-2.52	-1.86	
C=CC(=O)c1ccc(O)c(-c2cc(C(=O)CC)ccc2OS(=O)(=O)O)c1	9.05	Metabolite_Detected			
C=CCc1ccc(O)c(-c2cc(CC=C)ccc2O)c1 [MAGNOLOL]	14.33	Metabolite_Detected	20	40.2	Drug metabolism [2]: Metabolite_Detected
C=CCc1ccc(OC(=O)/C=C/c2ccccc2)c(-c2cc(CC=C)ccc2O[C@@H]2O[C@H](CO)[C@@H](O)[C@H](O)[C@H]2O)c1			-10.1	50.3	
C=CC(O)c1ccc(O)c(-c2cc(CCC)ccc2OS(=O)(=O)O)c1 (centres undefined)	7.55				Drug metabolism [2]: Metabolite_Detected
C=CCc1ccc(OC(=O)/C=C/c2ccccc2)c(-c2cc(CC=C)ccc2OC(=O)/C=C/c2ccccc2)c1			3.34	28.3	
C=CCc1ccc(OC(=O)c2ccccc2)c(-c2cc(CC=C)ccc2OC(=O)c2ccccc2)c1			-1.72	-5.93	
C=CCc1ccc(O)c(-c2cc(CC=C)ccc2O[C@@H]2O[C@H](COC(C)=O)[C@@H](OC(C)=O)[C@H](OC(C)=O)[C@H]2O)c1			19.1	11	

SMILES	Retention_time [1] [min]	Drug metabolism [3]	Activity [4] [%]	Activity [5] [%]	further results
C=CCc1ccc(O)c(-c2cc(CC=C)ccc2OC(=O)/C=C/c2ccccc2)c1			25.6	56.8	
C=CCc1ccc(OS(=O)(=O)O)c(-c2cc(C(O)C=C)ccc2O[C@@H]2O[C@H](CO)[C@@H](O)[C@H](O)[C@H]2O)c1 (some centres undefined)	9.24				Drug metabolism [2]: Metabolite_Detected
C=CC(O)c1ccc(O[C@@H]2O[C@H](C(=O)O)[C@@H](O)[C@H](O)[C@H]2O)c(-c2cc(CC(C)O)ccc2OC)c1 (some centres undefined)	8.7	Metabolite_Detected			
C=CCc1ccc(O)c(-c2cc(CC=C)ccc2OS(=O)(=O)O)c1	11.49				Drug metabolism [2]: Metabolite_Detected
C=CC(=O)c1ccc(O[C@@H]2O[C@H](C(=O)O)[C@@H](O)[C@H](O)[C@H]2O)c(-c2cc(C(O)C=C)ccc2O)c1 (some centres undefined)	9.47	Metabolite_Detected			
Oc1ccc(CC2CO2)cc1-c1cc(CC2CO2)ccc1O (centres undefined)			-3.39	2.18	
C=CCc1ccc(O[C@@H]2O[C@H](C(=O)O)[C@@H](O)[C@H](O)[C@H]2O)c(-c2cc(CC=C)ccc2O[C@@H]2O[C@H](CO)[C@@H](O)[C@H](O)[C@H]2O)c1	9.94	Metabolite_Detected			Drug metabolism [2]: Metabolite_Detected
C=CCc1ccc(OC)c(-c2cc(CC=C)ccc2O[C@@H]2O[C@H](CO)[C@@H](O)[C@H](O)[C@H]2O)c1	11.32	Metabolite_Detected			Drug metabolism [8]: Metabolite_Detected; Drug metabolism [2]: Metabolite_Detected
C=CC(O)c1ccc(O[C@@H]2O[C@H](CO)[C@@H](O)[C@H](O)[C@H]2O)c(-c2cc(C(O)CC)ccc2OS(=O)(=O)O)c1 (some centres undefined)	7.39	Metabolite_Detected			
CNCCC(Oc1ccc(C(F)(F)F)cc1)c1ccccc1 (centres undefined)					Activity [9]: Active; Activity [6]: Active
C=CCc1ccc(O)c(-c2cc(CC=C)ccc2O[C@@H]2O[C@H](CO)[C@@H](OC(C)=O)[C@H](OC(C)=O)[C@H]2O)c1			89	31	Ratio [7]: 3.5 to 4.5
C=CC(O)c1ccc(O[C@@H]2O[C@H](C(=O)O)[C@@H](O)[C@H](O)[C@H]2O)c(-c2cc(C(O)CC)ccc2O[C@@H]2O[C@H](CO)[C@@H](O)[C@H](O)[C@H]2O)c1 (some centres undefined)	6.75	Metabolite_Detected			Drug metabolism [2]: Metabolite_Detected
C=CCc1ccc(O[C@@H]2O[C@H](CO)[C@@H](O)[C@H](O)[C@H]2O)c(-c2cc(C(O)C=C)ccc2O[C@@H]2O[C@H](C(=O)O)[C@@H](O)[C@H](O)[C@H]2O)c1 (some centres undefined)	7.79	Metabolite_Detected			Drug metabolism [2]: Metabolite_Detected
C=CCc1ccc(O)c(-c2cc(C(O)C=C)ccc2O[C@@H]2O[C@H](CO)[C@@H](O)[C@H](O)[C@H]2O)c1 (some centres undefined)	9.15	Metabolite_Detected			
C=CCc1ccc(O)c(-c2cc(CC=C)ccc2OC(=O)CCCl)c1			30.1	21	
C=CCc1ccc(OC(=O)/C=C/c2cccc(F)c2)c(-c2cc(CC=C)ccc2O[C@@H]2O[C@H](CO)[C@@H](O)[C@H](O)[C@H]2O)c1			-10.5	5.3	
C=CCc1ccc(O[C@@H]2O[C@H](CO)[C@@H](O)[C@H](O)[C@H]2O)c(-c2cc(CC=C)ccc2O[C@@H]2O[C@H](CO)[C@@H](O)[C@H](O)[C@H]2O)c1	10.63	Metabolite_Detected	10.8	2.97	Drug metabolism [2]: Metabolite_Detected
C=CCc1ccc(O)c(-c2cc(CC=C)ccc2O[C@@H]2O[C@H](COC(C)=O)[C@@H](OC(C)=O)[C@H](OC(C)=O)[C@H]2OC(C)=O)c1			-2.09	-0.58	
C=CCc1ccc(OC(=O)c2ccccc2)c(-c2cc(CC=C)ccc2O[C@@H]2O[C@H](CO)[C@@H](O)[C@H](O)[C@H]2O)c1			-5.71	13.2	
C=CCc1ccc(O)c(-c2cc(CC=C)ccc2OC(=O)c2ccccc2)c1			-0.04	-6.5	
C=CCc1ccc(O)c(-c2cc(CC=C)ccc2OC(=O)C=C)c1			2.93	1.31	

Source: ChEMBL document CHEMBL4270555, “Synthesis and biological evaluation of magnolol derivatives as melatonergic receptor agonists with potential use in depression” (Eur J Med Chem, 2018)
